Measurements as given in ChEMBL document CHEMBL3588831, “Synthesis and in Vivo Evaluation of [123I]Melanin-Targeted Agents” (J Med Chem, 2015).

Legend:
Details in all cases: in vivo; call rule not given here
Liver = test: Biodistribution in liver of C57BL/6J mouse bearing mouse B16F0 cells at 0.37 to 1.85 MBq, iv after 1 hr by gamma counting method; type: ADME, organism-based
Summary of the method: (§1)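 Female C57BL/6J mice (5−6 weeks), s.c. inoculated on left flank with 3 × 10^5 B16F0 cells in Ca2+/Mg2+-free PBS, used 11 days later (tumors 2−12 mm). Radiotracer given via tail vein in 100 μL (~0.37 MBq for 1−24 h, 1.85 MBq for 48 h). Organs dissected, weighed, γ-counted, decay corrected. Expressed as % ID/g against injected-dose dilutions. Mean ± SEM, n = 5.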

Mus musculus [1] = test: Biodistribution in tumor of C57BL/6J mouse bearing mouse B16F0 cells at 0.37 to 1.85 MBq, iv after 16 hrs by gamma counting method; type: ADME, organism-based; summary of the method: as §1
[2] = Drug distribution in eyes of C57BL/6J mouse bearing mouse B16F0 cells at 18 to 20 MBq, iv measured over 72 hrs by SPECT imaging study; type: ADME, organism-based, Eye
Summary of the method: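 Female C57BL/6J mice (5–6 weeks) were inoculated s.c. on the left flank with 3 × 10^5 B16F0 cells in PBS and used after 11 days, with tumors 2–12 mm. Each received 18–20 MBq in 100 μL by lateral tail vein (n = 3 per tracer). Planar SPECT was done under isoflurane at 10–60 min, 3, 6, 24, 48 and 72 h. ROI pixel values were decay-corrected.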

Mus musculus [3] = test: Biodistribution in small gastrointestinal tract of C57BL/6J mouse bearing mouse B16F0 cells at 0.37 to 1.85 MBq, iv after 16 hrs by gamma counting method; type: ADME, organism-based, Small intestine; summary of the method: as §1

| Compound | Drug uptake (Liver) [% ID/g] | Drug uptake (Mus musculus [1]) [% ID/g] | Drug uptake [2] | Drug uptake (Mus musculus [3]) [% ID/g] |
| --- | --- | --- | --- | --- |
| O=C(c1ccc2c(n1)NCCC2)N1CCN(Cc2ccc([123I])cc2)CC1 | 19.5 | 20.4 | Active | 1.4 |
| O=C(CN1Cc2ccccc2C1=O)NC1CCN(Cc2ccc([123I])cc2)CC1 | 41.8 | 18.1 | Active | 3.7 |
| O=C(CN1Cc2ccccc2C1=O)N1C[C@H]2CN(Cc3ccc([123I])cc3)C[C@H]2C1 | 12.3 | 11.6 | Active | 0.5 |
| O=C(c1ccc2cccnc2n1)N1CCN(Cc2ccc([123I])cc2)CC1 | 15.9 | 18.4 | Active | 1.3 |
